Laboratory results reported in ChEMBL document CHEMBL1133978, “Potent peptide alpha-ketohydroxamate inhibitors of recombinant human calpain I” (Bioorg Med Chem Lett, 2001).
pIC50: −log10 of the molar value.

What follows are molecules tested on MOLT-4 (assay: Compound was tested for inhibition of cell permeability by measuring the spectrin breakdown product in intact MOLT-4 cells at 1 uM). Conditions: Homo sapiens.
Assay type: functional
Summary of the method: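 In intact MOLT-4 human leukemia T cells, calpain was activated by ionomycin. Spectrin breakdown product was measured, and inhibition is given as percent at a single 1 μM test concentration.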

Row | SMILES | inhibition at 1 µM [%]
1 | CC(C)C[C@H](NC(=O)OCc1ccccc1)C(=O)N[C@@H](Cc1ccccc1)C(=O)C(=O)NOC1CCC(C)CC1 (stereo partly specified) | 26

The molecules below were run on MOLT-4 (assay: Inhibition of cell permeability by measuring the spectrin breakdown product in intact MOLT-4 cells). Conditions: Homo sapiens.
Assay type: functional, cell-based
Summary of the method: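 Intact MOLT-4 cells (human leukemia T-cell line) had calpain activated with ionomycin. Cell permeability was read as inhibition of the spectrin breakdown product. Potency is reported as IC50.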

Row | SMILES | pIC50
2 | CONC(=O)C(=O)[C@H](Cc1ccccc1)NC(=O)[C@H](CC(C)C)NC(=O)[C@H](CC(C)C)NC(=O)OCc1ccccc1 | 6.70
3 | CC(C)C[C@H](NC(=O)OCc1ccccc1)C(=O)N[C@@H](Cc1ccccc1)C(=O)C(=O)NOC(C)(C)C | 5.41
4 | CONC(=O)C(=O)[C@H](Cc1ccccc1)NC(=O)[C@H](CC(C)C)NC(=O)OCc1ccccc1 | 6.05
5 | CC(C)C[C@H](NC(=O)OCc1ccccc1)C(=O)N[C@@H](Cc1ccccc1)C(=O)C(=O)NOCc1c(F)c(F)c(F)c(F)c1F | 5.54

Other lines, results leading:

Row | pIC50 | SMILES
6 | 6.22 | CC(C)C[C@H](NC(=O)OCc1ccccc1)C(=O)N[C@@H](Cc1ccccc1)C(=O)C(=O)NOCc1ccccc1
7 | 5.96 | CCONC(=O)C(=O)[C@H](Cc1ccccc1)NC(=O)[C@H](CC(C)C)NC(=O)OCc1ccccc1
8 | 6.70 | CC(C)C[C@H](NC(=O)OCc1ccccc1)C(=O)N[C@@H](CC(C)C)C(=O)N[C@@H](Cc1ccccc1)C(=O)C(=O)NOCc1ccccc1
9 | 6.22 | CC(C)[C@@H](NC(=O)OCc1ccccc1)C(=O)N[C@@H](Cc1ccccc1)C(=O)C(=O)NOCc1ccccc1
10 | 6.05 | CS(=O)(=O)N[C@H](COCc1ccccc1)C(=O)N[C@@H](Cc1ccccc1)C(=O)C(=O)NOCc1ccccc1
11 | 6.30 | CCCC[C@H](NC(=O)[C@@H](NC(=O)OCc1ccccc1)C(C)C)C(=O)C(=O)NOCc1ccccc1
